# Compound activity as filed in PubChem BioAssay.
# PAD4 FP inh: PAD4 (human) enzyme inhibition; Q9UM07; recombinant PAD4, RCA probe fluorescence polarization; inhibition, % at 6.36 µM; hit rate 0.41% among 330,000; AID 485272;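 active = percent inhibition above a cutoff equal to the mean of all tested compounds plus 3 SD, cut at about 15% in these data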;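 also: 0% = PAD4 with RCA probe and DMSO and 100% = probe without PAD4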
# Apaf-1 inh: blocks human Apaf-1 apoptosome activity. AID 489030. hit rate 0.71% among 330,000. inhibition, % at 20 µM. reconstituted apoptosome caspase-3 activity, DEVD-Rh110 fluorescence; active = inhibition of at least 40% at 20 µM;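 also: plate controls were DMSO wells for no effect and DEVD-CHO caspase inhibitor wells for full effect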
#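 Material: cell-free apoptosome with Apaf-1, procaspase-3 and caspase-9; Buffer or medium: Hepes pH 7.5 with detergent and BSA; Reagent: cytochrome c trigger plus (Z-DEVD)2-Rh110 caspase-3 substrate; Times: compound with Apaf-1, dATP, procaspase-3 30 min, then 50 min reaction, room temperature; Technique: Rh110 fluorescence intensity.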
# UCH37 inh: blocks the human deubiquitinase UCH37. Q9Y5K5. purified proteasome/UCH37, Ub-AMC cleavage fluorescence. inhibition, % (concentration not given with the values). hit rate 0.33% among 330,000. AID 588478;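 active = mean inhibition over replicate wells above about 20%, limit read from the data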;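 also: 0% = compound-free wells with enzyme and 100% = wells lacking proteasome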
#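 Assay system: Proteasome-bound UCH37. Buffer or medium: pH 7.4 Tris-HCl (50 mM) with ovalbumin, ATP-MgCl2, DTT. Incubation: 30 min preincubation with enzyme, 25 min cleavage at room temperature. Measured by: fluorescence, ex 355 nm, em 460 nm. Read-out basis: percent inhibition. Control set: wells without proteasome as full block, compound-free enzyme plus substrate as uninhibited.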
# Fh CTSL1 inh: blocks F. hepatica cathepsin L1 in PFM18AAP counter-screen. inhibition, % at 5.96 µM. hit rate 0.49% among 300,000. AID 1906. recombinant F. hepatica cathepsin L1, Z-Leu-Arg-MCA fluorescence;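 active = inhibition above the mean of all tested compounds plus 3 SD, set per screening campaign, cut at about 17% in these data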;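 also: 0% = plate median of test compound wells and 100% = 1 µM Z-Phe-Ala-diazomethylketone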
# GSTO1 inh: blocks human GSTO1 in RBBP9 counter-screen. P78417. recombinant GSTO1, activity-based probe fluorescence polarization. inhibition, % at 5.96 µM. hit rate 1.1% among 300,000. AID 1974;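 active = inhibition above the campaign mean inhibition plus 3 SD, cut at about 35% in these data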;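 also: 0% = GSTO1-1 with DMSO and 100% = wells lacking GSTO1-1 enzyme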
# Target sequence (P78417 whole entry, looked up): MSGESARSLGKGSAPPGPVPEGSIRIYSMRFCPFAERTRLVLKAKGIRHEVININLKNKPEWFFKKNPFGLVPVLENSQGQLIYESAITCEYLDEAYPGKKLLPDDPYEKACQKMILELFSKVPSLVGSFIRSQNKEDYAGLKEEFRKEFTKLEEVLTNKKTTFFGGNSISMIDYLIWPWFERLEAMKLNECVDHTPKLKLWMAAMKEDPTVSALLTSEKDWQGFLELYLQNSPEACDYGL
# PP5 inh: inhibitors of human protein phosphatase 5 (PP5). purified PP5c, OMFP substrate fluorescence. inhibition, % at 6.7 µM. hit rate 0.18% among 320,000. AID 1987;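 active = inhibition above the campaign's mean inhibition across all tested compounds plus 3 SD, cut at about 9.5% in these data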;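 also: 0% = DMSO only and 100% = 100 µM cantharidin control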
# Target sequence (P53041 whole entry, looked up): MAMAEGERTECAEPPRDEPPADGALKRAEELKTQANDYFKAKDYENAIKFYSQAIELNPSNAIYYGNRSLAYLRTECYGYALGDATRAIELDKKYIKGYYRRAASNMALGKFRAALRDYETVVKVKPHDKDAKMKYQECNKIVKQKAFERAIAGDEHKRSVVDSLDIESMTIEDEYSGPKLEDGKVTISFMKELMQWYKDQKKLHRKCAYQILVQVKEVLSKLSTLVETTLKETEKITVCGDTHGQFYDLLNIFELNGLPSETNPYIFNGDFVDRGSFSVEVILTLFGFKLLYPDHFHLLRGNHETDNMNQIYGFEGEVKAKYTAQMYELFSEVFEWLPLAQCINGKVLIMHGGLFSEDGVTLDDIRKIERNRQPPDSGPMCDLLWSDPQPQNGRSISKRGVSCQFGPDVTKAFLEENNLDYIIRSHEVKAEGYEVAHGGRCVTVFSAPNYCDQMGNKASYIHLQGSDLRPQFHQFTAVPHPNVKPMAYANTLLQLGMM
# Numbers without * were called inactive; i = inactive; . = no result given. Only some compounds are listed: those with a hit (about 2% of all), similar ones and a draw of the others.
SMILES,PAD4 FP inh,Apaf-1 inh,UCH37 inh,Fh CTSL1 inh,GSTO1 inh,PP5 inh
Oc1[nH]c2ccccc2c1N=NC(=S)N1CCOCC1,2.7,-11.8,.,1.5,35.6*,-1.9
O=C(O)c1cccc(S(=O)(=O)Nc2ccc([N+](=O)[O-])cc2O)c1,-4.5,-12.2,8.9,-1.7,34.3,-0.5
Cc1cccc(N(C(=O)C(F)(F)F)C(C(=O)NC2CCCCC2)c2cccs2)c1 (configuration not stated),-2.6,-6.7,1.8,0.3,-2.8,2.1
CC(C)C(C(=O)C=[N+]=[N-])N1C(=O)c2ccccc2C1=O (configuration not stated),0.5,-0.8,4.9,20.9*,6.7,1.9
Cc1[nH]c2ccccc2c1/C=N/NC(N)=S,1.8,-10.9,.,92.3*,-5.7,2.5
CN(/N=C/C=C/c1ccccc1)c1cc(=O)n(C)c(=O)[nH]1,-5.6,5.9,.,8.3,4.5,0.7
CCOc1ccc(C(c2c(NC(=O)c3ccccc3)sc(C)c2C)N2CCN(CCO)CC2)cc1 (configuration not stated),-0.9,30.4,-5.5,3.1,4.2,2.7
CNC(=O)COC(=O)c1ccc([N+](=O)[O-])cc1Cl,-2.3,3.2,3.0,17.6*,2.2,2.7
CCc1ccc(C(=O)CSc2nc3cc(S(=O)(=O)N4CCOCC4)ccc3n2CC)cc1,-0.3,16.4,3.5,0.2,35.7*,2.1
O=C(NN=Cc1ccco1)C1COc2ccccc2O1 (configuration not stated),.,.,6.7,.,.,.
NC(=S)N/N=C\c1c2ccccc2cc2ccccc12,3.0,.,.,84.5*,-0.4,2.0
CN(C)C=Nc1nc2nccc(-c3ccc(Cl)cc3)n2n1,.,.,i,.,.,.
O=C1C2CC=C(Cl)CC2C(=O)N1CCCCCCN1C(=O)C2CC=C(Cl)CC2C1=O (configuration not stated),-3.3,0.5,2.7,41.8*,23.3,2.8
CC(=O)N1CCc2c(sc(NC(=O)C3CC3)c2-c2nc3ccccc3s2)C1,2.5,71.5*,-23.7,-1.7,5.8,2.1
CC[N+]1(C)CCC(=C2c3ccccc3CC(=O)c3sccc32)CC1 (configuration not stated),-3.3,-10.6,7.0,-0.3,5.4,2.0
CCCCNC(=S)N(CCN(CC)CC)Cc1cc2cc3c(cc2[nH]c1=O)OCCO3,12.0,5.1,-109.9,17.6*,0.3,-9.3
Oc1ccc(Cl)cc1CNc1cccc2cccnc12,-1.6,91.3*,7.9,-0.2,35.2*,2.4
O=C(NN=Cc1ccccc1)c1[nH]ncc1Br,.,.,3.5,.,.,.
N=C1/C(=C\c2ccc(-c3cc(Cl)cc(Cl)c3)o2)C(=O)N=C2SC=C(c3ccccc3)N12,-16.2,2.7,11.4,-6.9,-9.6,-8.5
Cc1cc(Cl)ccc1OCC(=O)NN=Cc1ccncc1,.,.,3.3,.,.,.
CN(c1ccccc1)S(=O)(=O)c1cccc(C(=O)NCCc2ccc(O)c(O)c2)c1,-1.4,7.3,2.1,2.1,39.0*,-1.1
CCN(CC)S(=O)(=O)c1cccc(C(=O)NN=C2CC(=O)CC(C)(C)C2)c1,.,.,7.5,.,.,.
Cc1cccc(OCC(=O)Nc2ccc(C(=O)c3ccc(C(=O)O)cc3)cc2)c1,-0.3,4.7,34.7*,-2.5,-5.1,1.2
O=C(CNC(=O)c1cccc(F)c1)NN=Cc1ccc([N+](=O)[O-])s1,.,.,6.0,.,.,.
COCCCNC(=O)/C(C#N)=C/c1ccc(OCC(=O)O)c(OC)c1,-3.4,-19.3,7.9,-0.6,41.0*,-2.4
SMILES,PAD4 FP inh,Apaf-1 inh,UCH37 inh,Fh CTSL1 inh,GSTO1 inh,PP5 inh
CCN(CC)C(=O)[C@H]1CC(CC(=O)NCc2ccc(OC)c(OC)c2)C(=O)N2CCc3c([nH]c4ccccc34)[C@]12C (some centres not stated),3.9,3.3,.,.,.,.
N#Cc1nc(N2CCOCC2)nc(N2CCOCC2)n1,9.0,-7.1,4.6,48.3*,-1.4,0.0
CC(=NNC(=O)C(N)=O)c1ccc(O)cc1O,.,.,7.7,.,.,.
CC(C)(CC(=O)O)CC(=O)NCc1c(Cl)cccc1Sc1ccc(Cl)cc1,-4.6,-7.5,5.3,-2.4,37.3*,-0.4
CCOc1ccc(S(=O)(=O)NN=C2CCCC(=O)C2)cc1,.,.,1.4,.,.,.
CN(C)CCCN(C(=O)c1ccc(S(=O)(=O)N(C)C2CCCCC2)cc1)c1nc2ccc(F)cc2s1,-7.0,15.2,1.4,1.8,1.6,0.2
Cc1cc(C)c(NC(=O)c2cc(C(=O)O)ccc2C(=O)O)c([N+](=O)[O-])c1,-6.4,0.4,46.6*,-1.8,8.0,0.0
O=C1N/C(=N/N=Cc2ccccc2O)SC1Cc1ccc(F)cc1 (configuration not stated),.,.,-7.8,.,.,.
COc1ccc(C=NNC(=O)c2cccnc2)cc1,.,.,6.0,.,.,.
CCOC(=O)C1CCN(C(=O)c2cccc(NS(=O)(=O)c3ccc(Br)cc3)c2)CC1,-2.0,5.6,0.5,.,.,-2.7
Oc1c(Cl)cc(Cl)cc1Sc1cc(Cl)cc(Cl)c1O,-3.4,18.5,.,0.9,56.6*,9.2
O=C(N/C(=C/C=C/c1ccccc1)C(=O)N1CCCCC1)c1ccc([N+](=O)[O-])cc1,1.2,10.0,3.2,17.8*,0.5,-1.8
COC(=O)c1cccc2nc3c(C(C)O)cccc3nc12 (configuration not stated),-5.8,13.5,6.9,86.8*,7.0,7.6
O=C(NN=Cc1c[nH]c2ccccc12)c1cc(-c2ccc(-c3ccccc3)cc2)n[nH]1,.,.,1.7,.,.,.
O=C(O)c1ccc(-n2nnc3ccccc32)c([N+](=O)[O-])c1,-0.5,4.7,5.4,-2.2,-1.6,0.9
C[C@H](NC(=O)c1nc[nH]c1C(=O)NCc1ccccc1)C(=O)OC(C)(C)C,2.3,10.7,4.8,-4.4,7.8,2.2
CC(C)(C)c1csc(NN=Cc2ccc(O)cc2)n1,.,.,-3.6,.,.,.
CCOC(=O)C1CCCN(S(=O)(=O)c2ccc(Br)s2)C1 (configuration not stated),-4.0,-6.9,1.3,16.6*,9.2,4.4
CC(=NNC(=O)CNc1ccc(Cl)cc1C)c1ccc(C)cc1,.,.,34.4*,.,.,.
Cc1ccc(C)c(Sc2ccc(NC(=O)CCN3C(=O)NC4(CCCC4)C3=O)cc2)c1,-4.7,27.8,0.1,.,.,5.5
Cc1c(C(=O)NN=Cc2cccnc2)nnn1-c1nonc1N,.,.,1.2,.,.,.
Cc1ccc2nc(Cl)c(C=NNC(=O)[C@H]3C[C@@H]3c3ccccc3)cc2c1,.,.,-1.9,.,.,.
O=C(NN=Cc1coc2ccccc2c1=O)c1ccccc1Br,.,.,-4.8,.,.,.
